Bioassay records deposited in PubChem by several laboratories.
CatB mixtures = human cathepsin B inhibition by mixtures | inhibition, %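 (ten-compound pools at 5 µM per compound and 50 µM total)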 | Purified cathepsin B, AMC dipeptide fluorescence, compound mixtures | hit rate 0.06% among 62,000 | P07858 | AID 488; in the data active = inhibition above about 22%, passing the limit was not always enough; inconclusive = no clear call, values can overlap the other calls
CatB block = inhibitors of human cathepsin B. P07858. purified cathepsin B, fluorogenic substrate, fluorescence. inhibition, %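 (tested at 10 µM)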. hit rate 0.1% among 63,000; in the data active = inhibition above about 21%
AP ELISA ortho = alternative pathway complement inhibition, orthogonal assay. Human serum alternative complement pathway, LPS-coated ELISA, C3 deposition; tested in compound mixtures. inhibition, % at 5 µM. hit rate 0.08% among 62,000. AID 1235;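 active = inhibition above 30% in each of the two pooled mixtures holding the compound, so the lower value exceeds 30%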
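Test system: human serum complement alternative pathway, C3 deposition onto LPS / Medium: Mg2+-EGTA GVB++ buffer containing human serum at 1:15 dilution / Probe or stimulus: Plate-bound LPS / Times: 1 h at 37 °C / Signal: ELISA with HRP anti-human C3 antibody, TMB substrate, absorbance 450 nm / Measure: percent inhibition / Repeats: two pool placements per compound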
CatS block = inhibitors of human cathepsin S | P25774 | recombinant cathepsin S, AMC dipeptide fluorescence, pooled mixtures | inhibition, %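 (tested at 5 µM per compound within 10-compound mixtures)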 | hit rate 0.06% among 62,000 | AID 501; in the data active = inhibition above about 32%, passing the limit was not always enough; inconclusive = no clear call, values can overlap the other calls
Target sequence (P25774 115-331 limits assumed): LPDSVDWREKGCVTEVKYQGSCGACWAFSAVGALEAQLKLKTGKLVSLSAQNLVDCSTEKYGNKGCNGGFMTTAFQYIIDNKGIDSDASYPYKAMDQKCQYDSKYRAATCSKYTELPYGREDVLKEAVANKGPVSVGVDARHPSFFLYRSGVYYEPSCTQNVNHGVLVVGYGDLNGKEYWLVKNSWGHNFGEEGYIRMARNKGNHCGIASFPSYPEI
CatL inh = inhibitors of human cathepsin L | AID 460 | inhibition, %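 (tested at 10 µM)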 | hit rate 0.17% among 58,000 | purified cathepsin L, fluorogenic substrate, fluorescence; in the data active = inhibition above about 45%
Target sequence (P07711 114-288 limits assumed): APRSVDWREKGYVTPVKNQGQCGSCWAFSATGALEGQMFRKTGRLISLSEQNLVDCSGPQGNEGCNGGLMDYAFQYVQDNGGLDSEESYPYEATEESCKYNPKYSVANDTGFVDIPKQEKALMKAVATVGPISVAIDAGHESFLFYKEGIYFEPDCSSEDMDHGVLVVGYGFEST
Target sequence (P07711 292-333 limits assumed): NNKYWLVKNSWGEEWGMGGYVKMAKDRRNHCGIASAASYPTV
Hsp90 inh = displaces geldanamycin probe from tumor Hsp90. P07900. NCI-N417 lysate Hsp90, Cy3B-geldanamycin FP displacement. inhibition, % at 30 µM. hit rate 0.35% among 64,000. AID 429;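 active = inhibition above 50%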
Each line names hits and unclear results; the compound was inactive in the other large screens. An excerpt weighted towards active compounds, which were near 0.69% of everything screened.

Cc1ccc(S(=O)(=O)Nc2ccc3oc(=O)sc3c2)c(C)c1	Hsp90 inh 55.9
CCn1c(CSc2nnc(-c3cccnc3)n2-c2ccccc2C)nc2cc(C(=O)O)ccc21	Hsp90 inh 145.4
CN(Cc1ccco1)C(=O)C1CCC(=O)N1Cc1ccc(F)cc1 (configuration not stated)	none (no result: CatB mixtures, CatB block, AP ELISA ortho, CatS block, CatL inh)
N.N.N.N.N.N.N.N.N.N.N.N.N.N.O.O.[Cl-].[Cl-].[Cl-].[Cl-].[Cl-].[Cl-].[Ru+4].[Ru+5].[Ru+5]	none (no result: CatB mixtures, CatB block, AP ELISA ortho, CatS block, CatL inh)
O=C(O)CCC(NC(=O)c1ccccc1C(=O)O)C(=O)O (configuration not stated)	none (no result: CatB mixtures, CatB block, AP ELISA ortho, CatS block, CatL inh)
Cn1c(=O)[nH]c(=O)c2c1nc(Br)n2CCOc1ccccc1	none
CCOC(=O)N1CCC(N2C(=O)c3ccc(C(=O)NC4CCCCCC4)cc3C2=O)CC1	none (no result: CatL inh)
CN1C(=O)c2c(sc3c2CC(C)(C)SC3)N2CCN=C12	AP ELISA ortho 35.4
O=C(Cn1c(CN2CCCCC2)nc2ccccc2c1=O)Nc1ccccc1	AP ELISA ortho 35.6
CC(C)CC(NC(=O)C(CC(C)C)NC(=O)OC(C)(C)C)C(=O)O (configuration not stated)	none
COc1ccccc1CN(Cc1ccco1)S(=O)(=O)c1ccc(-n2cnnn2)c(OC)c1	CatS block 59.7
CCOc1ccc(NCC(=O)Nc2ccc(C)cc2C)cc1	Hsp90 inh 52.1
COc1ccc2c(C)nc(Nc3nc(C)cc(C)n3)nc2c1	CatL inh 61.3
CCOC(=O)/C(C#N)=C1/C=CN(C)C(C)=N1	AP ELISA ortho 33.2 (no result: CatB block, CatL inh)
CCOC(=O)/C(C#N)=C1/C=C(C)NC(c2ccccc2O)=N1	none
CC(C)CCNC(=O)[C@H](CC(C)C)NC(=O)[C@H]1O[C@@H]1C(=O)O	CatB mixtures 100.3, CatL inh 98.7 (no result: CatB block, CatS block)
Cc1ccc(S(=O)(=O)N(C)CC(=O)N2CCCc3ccccc32)cc1	none
CC(=O)NC(=O)NC1OC(=O)C(Cl)=C1Cl (configuration not stated)	CatB mixtures inconclusive, CatB block 20.8
Nc1nonc1-c1nc2ccccc2[nH]1	CatB mixtures 52.0
CCOC(=O)N1CCC(NC(=O)CSCc2nc(-c3cccc(OC)c3)oc2C)CC1	none
CCCCNC(=O)CSc1nnc(NC(C)=O)s1	none
Cc1cc(C(=O)N(C)CC(=O)Nc2ccccc2C(F)(F)F)c(C)o1	none (no result: Hsp90 inh)
CCn1c(CSc2nnc3ccccn23)nc2cc(C(=O)O)ccc21	Hsp90 inh 138.3
Cc1oc(-c2ccccc2F)nc1CS(=O)CC(=O)NCc1ccc2c(c1)OCO2 (configuration not stated)	none (no result: CatL inh)
Cc1cc(S(=O)(=O)NCc2cccnc2)ccc1-n1cnnn1	none
O=C(NCCCn1ccnc1)c1noc2c1CCc1ccccc1-2	Hsp90 inh 62.8
COc1ccc2nc(CC(C)(C)CC(=O)O)c[n+]([O-])c2c1	CatB block 23.2
Cc1oc(-c2ccccc2F)nc1CS(=O)CC(=O)NCc1cccs1 (configuration not stated)	AP ELISA ortho 40.4 (no result: CatL inh)
O=S(=O)(Cc1ccc(Cl)cc1)Nc1ccc2c(c1)OCO2	Hsp90 inh 56.3
COc1ccc(CNC(=O)C2CCN(S(=O)(=O)c3ccc(-c4nn[nH]n4)cc3)CC2)cc1	none
CCOC(=O)N1CCC(NC(=O)C2CCCCN2S(=O)(=O)c2ccc(F)cc2)CC1 (configuration not stated)	CatL inh 104.2
CSc1nc(N)c2ncn([C@@H]3O[C@H](COP(=O)(O)OP(=O)(O)OP(=O)(O)O)[C@H](O)C3O)c2n1 (some centres not stated)	none (no result: CatB mixtures, CatB block, AP ELISA ortho, CatS block, CatL inh)
CCOC(=O)c1sc(NC(=O)CCn2nnc3ccccc32)c(C(=O)OCC)c1C	none
CS(=O)(=O)N(CC(=O)Nc1ccc2c(c1)OCO2)Cc1ccc(Cl)cc1	none
C=CS(=O)(=O)c1ccc(Oc2ccc(S(=O)(=O)C=C)cc2)cc1	CatS block 38.6
CCOC(=O)N1CCC(NC(=O)CSCc2nc(-c3sccc3C)oc2C)CC1	Hsp90 inh 98.4 (no result: CatL inh)
O=C1c2ccccc2-c2onc3ccc(NCc4ccco4)c1c23	Hsp90 inh 50.2 (no result: CatB mixtures, AP ELISA ortho, CatS block)
COc1ccc2[nH]c(=O)c(CN(CCO)C(=O)c3ccccc3F)cc2c1	none
O=S(=O)(NC1CCc2ccccc21)c1ccc(S(=O)(=O)N2CCCC2)cc1 (configuration not stated)	Hsp90 inh 92.4
Oc1ccc(C2CNCc3sccc32)cc1O (configuration not stated)	Hsp90 inh 58.2 (no result: CatB mixtures, CatB block, AP ELISA ortho, CatS block, CatL inh)
O=C(NC1CC2CCC1C2)C1CCN(S(=O)(=O)c2ccc(-c3nn[nH]n3)cc2)CC1 (configuration not stated)	AP ELISA ortho 30.9
CCCc1cc(C(=O)NC2CCCC2)no1	AP ELISA ortho 39.6
COc1ccc(CCNC(=O)C2CCN(S(=O)(=O)c3cc(OC)ccc3OC)CC2)cc1	CatL inh 46.1
Cc1ccc(-c2nnc3ccc(SC(C)C(=O)O)nn23)cc1 (configuration not stated)	none
CC(Sc1ccc2nnc(-c3ccc(F)cc3)n2n1)C(=O)O (configuration not stated)	CatL inh 54.0
CCOc1ccc(C2=Nn3c(nnc3-c3ccccc3OC)SC2)cc1	none (no result: CatB mixtures, AP ELISA ortho, CatS block)
CCCCOc1ccc(C2C3CN(C(=O)OCC)CC=C3C(C#N)=C(N)C2(C#N)C#N)cc1OC (configuration not stated)	CatL inh 60.5
CC(C)C[C@H](N)c1nnc(S(=O)(=O)Cc2cccc(F)c2)o1	CatL inh 46.4
COc1ccc(C2=NO[C@@H]3C(=O)N(C4CCCCC4)C(=O)[C@H]23)cc1OC	none
O=C(O)c1cc(S(=O)(=O)Nc2ccc3oc(=O)sc3c2)ccc1O	none
Nc1nc(Cl)nc2c1ncn2[C@@H]1O[C@H](CO)[C@H](O)C1O (some centres not stated)	none (no result: CatB mixtures, CatB block, AP ELISA ortho, CatS block, CatL inh)
COn1c(SC2CCCCC2)nc2ccccc2c1=O	none (no result: CatB mixtures, AP ELISA ortho, CatS block)
COc1cc(NC(=O)C=CC(=O)O)c2ncccc2c1	none (no result: CatB mixtures, CatB block, AP ELISA ortho, CatS block, CatL inh)
COc1ccc(C2=NO[C@@H]3C(=O)N(c4ccc5c(c4)OCCO5)C(=O)[C@H]23)cc1OC	Hsp90 inh 67.8
CCOc1cc(N2CCOCC2)c(OCC)cc1NC1=NCCCCC1	Hsp90 inh 60.9
COc1ccc(-n2c(N)c(C(=O)NCc3ccco3)c3nc4ccccc4nc32)c(OC)c1	none
CCCCC(=O)Nc1ccc(NC(=O)CCCC)nc1	AP ELISA ortho 68.8
FC(F)(F)c1ccc(N2CCOCC2)c(NC2=NCCCCC2)c1	none
Cn1c(=O)[nH]c(=O)c2c1nc(Br)n2CC(O)c1ccccc1 (configuration not stated)	AP ELISA ortho 41.7
CCN(CC)S(=O)(=O)c1csc(C(=O)NCc2ccccc2)c1	none
CCN(CC)CCNC(=O)CCCNC(=O)Cn1cnc2sc(C)c(C)c2c1=O	none
CCC(=O)Oc1oc(-c2ccccc2)nc1C=Nc1ccccc1OC	CatB block 25.9 (no result: CatB mixtures, AP ELISA ortho, CatS block)
COc1ccccc1-c1nnc2n1N=C(c1ccc(O)c(O)c1)CS2	Hsp90 inh 65.5 (no result: CatB mixtures, AP ELISA ortho, CatS block)
CCOc1ccc2noc3c2c1C(=O)c1ccccc1-3	none (no result: CatB block, CatL inh)
